These results are taken from article PMC8985159 (RSC Chemical Biology, 2022).

SMILES strings stand for the structures. Read-outs that look alike come from different tables or passages of the source.

Assay [1] concerns the target T1, Sirt2_56-356 (Homo sapiens, UniProt Q8IXJ6).
T1 sequence (Q8IXJ6 56-356): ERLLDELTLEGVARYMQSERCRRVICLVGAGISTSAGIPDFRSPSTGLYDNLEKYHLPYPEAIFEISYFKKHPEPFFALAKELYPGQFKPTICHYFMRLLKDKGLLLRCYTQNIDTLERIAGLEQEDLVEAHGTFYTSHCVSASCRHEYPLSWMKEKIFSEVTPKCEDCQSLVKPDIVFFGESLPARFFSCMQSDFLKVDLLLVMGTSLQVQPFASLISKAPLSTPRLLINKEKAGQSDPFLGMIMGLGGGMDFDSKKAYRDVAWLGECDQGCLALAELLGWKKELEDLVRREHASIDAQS
Description: Sirtuin deacetylation activity assay. The class given is biochemical.

The next assay deals with T2, Sirt3_118-395 (Homo sapiens, UniProt Q9NTG7).
T2 sequence (Q9NTG7 118-395): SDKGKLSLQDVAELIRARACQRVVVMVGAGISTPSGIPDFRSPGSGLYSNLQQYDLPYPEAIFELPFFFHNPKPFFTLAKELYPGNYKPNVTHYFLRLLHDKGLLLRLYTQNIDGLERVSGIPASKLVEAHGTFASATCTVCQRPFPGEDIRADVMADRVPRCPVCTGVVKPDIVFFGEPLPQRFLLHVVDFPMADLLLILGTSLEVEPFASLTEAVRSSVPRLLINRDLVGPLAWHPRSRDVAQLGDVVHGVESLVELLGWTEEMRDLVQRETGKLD
Description: Sirtuin deacetylation activity assay. Type of assay: biochemical.

The target in the next assay is T3, Sirt1_134-747 (Homo sapiens, UniProt Q96EB6).
T3 sequence (Q96EB6 134-747): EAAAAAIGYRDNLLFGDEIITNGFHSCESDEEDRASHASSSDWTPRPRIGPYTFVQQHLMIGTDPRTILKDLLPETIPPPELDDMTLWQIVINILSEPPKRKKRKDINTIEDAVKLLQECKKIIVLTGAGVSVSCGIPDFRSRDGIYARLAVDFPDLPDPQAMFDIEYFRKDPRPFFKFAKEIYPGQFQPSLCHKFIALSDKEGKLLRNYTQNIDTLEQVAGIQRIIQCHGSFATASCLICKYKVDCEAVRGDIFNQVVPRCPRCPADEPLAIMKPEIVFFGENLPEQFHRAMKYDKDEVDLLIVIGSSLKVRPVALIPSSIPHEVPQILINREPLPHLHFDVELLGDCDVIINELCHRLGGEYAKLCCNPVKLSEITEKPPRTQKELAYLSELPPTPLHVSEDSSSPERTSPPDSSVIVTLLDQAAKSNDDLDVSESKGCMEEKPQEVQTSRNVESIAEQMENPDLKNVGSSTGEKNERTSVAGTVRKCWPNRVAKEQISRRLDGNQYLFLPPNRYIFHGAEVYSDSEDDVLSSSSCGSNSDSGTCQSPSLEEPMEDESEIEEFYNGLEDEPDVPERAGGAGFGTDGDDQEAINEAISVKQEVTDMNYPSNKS
Description: Sirtuin deacetylation activity assay. Type of assay: biochemical.

Assay [2] deals with T4, N-terminally labelled Nluc-Sirt2 fusion protein (Homo sapiens, UniProt Q8IXJ6).
T4 sequence (Q8IXJ6 50-356): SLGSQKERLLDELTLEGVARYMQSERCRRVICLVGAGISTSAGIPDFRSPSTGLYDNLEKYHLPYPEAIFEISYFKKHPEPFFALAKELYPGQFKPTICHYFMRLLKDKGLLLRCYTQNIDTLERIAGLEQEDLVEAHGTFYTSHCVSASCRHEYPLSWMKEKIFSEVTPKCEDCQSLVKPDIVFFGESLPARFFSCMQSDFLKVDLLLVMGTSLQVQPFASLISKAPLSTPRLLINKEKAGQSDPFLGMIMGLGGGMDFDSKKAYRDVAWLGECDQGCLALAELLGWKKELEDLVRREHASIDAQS
Description: NanoBRET assay, N-terminal Nluc-Sirt2 fusion in HEK293T cells.

The next assay concerns the target human recombinant HDAC1 (Homo sapiens, UniProt Q13547). Kind of assay: HDAC1 activity assay. Type of assay: biochemical. Summed up:
(§1)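 Enzyme was incubated with serially diluted test compound in DMSO and ZMAL (added from a 126 μM solution) for 90 min at 37 °C. Stop solution (33 μM trichostatin A, 6 mg/mL trypsin) was added, followed by 30 min at 37 °C. Fluorescence read at Ex 390 / Em 460 nm.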

Another assay deals with T5, human recombinant HDAC6 (Homo sapiens, UniProt Q9UBN7).
T5 sequence (Q9UBN7 1-1215): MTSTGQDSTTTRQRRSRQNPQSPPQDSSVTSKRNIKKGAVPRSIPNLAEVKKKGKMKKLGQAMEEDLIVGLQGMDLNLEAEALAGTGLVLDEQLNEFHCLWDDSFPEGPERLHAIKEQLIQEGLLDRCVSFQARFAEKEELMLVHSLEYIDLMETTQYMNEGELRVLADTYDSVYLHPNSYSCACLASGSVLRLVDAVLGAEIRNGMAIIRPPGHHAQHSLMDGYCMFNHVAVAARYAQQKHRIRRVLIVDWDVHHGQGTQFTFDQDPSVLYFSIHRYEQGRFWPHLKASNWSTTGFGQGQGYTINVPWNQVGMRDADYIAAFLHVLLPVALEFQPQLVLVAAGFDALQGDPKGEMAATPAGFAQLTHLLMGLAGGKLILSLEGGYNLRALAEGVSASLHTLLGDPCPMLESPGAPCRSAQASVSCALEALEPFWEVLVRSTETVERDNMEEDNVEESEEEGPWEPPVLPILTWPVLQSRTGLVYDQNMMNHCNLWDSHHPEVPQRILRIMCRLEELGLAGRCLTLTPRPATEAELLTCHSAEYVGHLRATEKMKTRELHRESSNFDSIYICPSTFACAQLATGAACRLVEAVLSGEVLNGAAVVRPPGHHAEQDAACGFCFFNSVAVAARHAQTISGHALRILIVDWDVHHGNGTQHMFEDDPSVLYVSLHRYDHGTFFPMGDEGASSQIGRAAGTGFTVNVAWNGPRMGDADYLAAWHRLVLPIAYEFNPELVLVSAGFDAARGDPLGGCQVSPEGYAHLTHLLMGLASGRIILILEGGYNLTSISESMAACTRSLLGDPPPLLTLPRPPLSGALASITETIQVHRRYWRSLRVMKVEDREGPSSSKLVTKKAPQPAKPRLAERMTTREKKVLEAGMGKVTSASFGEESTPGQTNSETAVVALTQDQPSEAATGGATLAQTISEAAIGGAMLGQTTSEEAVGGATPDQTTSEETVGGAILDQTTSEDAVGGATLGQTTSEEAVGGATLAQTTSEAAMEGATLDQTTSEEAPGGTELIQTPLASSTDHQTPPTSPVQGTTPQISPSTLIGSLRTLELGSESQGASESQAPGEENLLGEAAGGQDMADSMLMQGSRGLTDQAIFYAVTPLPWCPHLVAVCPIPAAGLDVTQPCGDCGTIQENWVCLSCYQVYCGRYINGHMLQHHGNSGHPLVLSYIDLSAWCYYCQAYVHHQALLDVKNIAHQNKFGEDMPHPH
Kind of assay: HDAC6 activity assay. The class given is biochemical. Summed up:
as §1

Assay [3] has as its target T1, Sirt2_56-356. Description: Sirt2 demyristoylation activity assay. Type of assay: biochemical.
In assay [4] the target is T6, Sirt2 (Homo sapiens, UniProt Q8IXJ6).
T6 sequence (Q8IXJ6 56-356): T1 sequence (Q8IXJ6 56-356)
Description: Determination of kinetic parameters for ZMAL and ZMML. The following applies: substrate of Sirt2; mean ± SD (n = 3). Type of assay: biochemical.

Assay [5] has as its target T1, Sirt2_56-356. Kind of assay: Fluorescence polarization assay. Type of assay: binding.
In another assay the test system is PC-3M-luc cells. Description: Migration assay. Type of assay: cell-based, human. The settings on record: Homo sapiens, read-out: migration inhibition.
Assay [6] deals with T6, Sirt2. The settings on record: read-out: In vitro Sirt2 activity assay IC50; cited from earlier work.
Assay [7] concerns α-tubulin acetylation in PC-3M-luc cells. Kind of assay: Acetylation levels of α-tubulin by immunofluorescence. The settings on record: 20 μM, 5 hours. The class given is cell-based, human. Summed up:
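PC-3M-luc cells were plated at 20 000 per well, incubated overnight at 37 °C and 5% CO2, then exposed to 20 μM test compound for 5 h. They were fixed in 4% PFA for 8–10 min at RT and extracted with PBS/0.1% Triton X-100. Blocking used PBS/0.1% Triton/5% FCS. […] Read-out was immunofluorescence microscopy.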

Setting [8] is: In vitro Sirt2 activity assay IC50, Table 2.
The mark [9] stands for this setting: tracer 13 2 μM, HEK293T, 2 h, mean ± SD.

Sequence of human recombinant HDAC1 (Q13547 whole entry): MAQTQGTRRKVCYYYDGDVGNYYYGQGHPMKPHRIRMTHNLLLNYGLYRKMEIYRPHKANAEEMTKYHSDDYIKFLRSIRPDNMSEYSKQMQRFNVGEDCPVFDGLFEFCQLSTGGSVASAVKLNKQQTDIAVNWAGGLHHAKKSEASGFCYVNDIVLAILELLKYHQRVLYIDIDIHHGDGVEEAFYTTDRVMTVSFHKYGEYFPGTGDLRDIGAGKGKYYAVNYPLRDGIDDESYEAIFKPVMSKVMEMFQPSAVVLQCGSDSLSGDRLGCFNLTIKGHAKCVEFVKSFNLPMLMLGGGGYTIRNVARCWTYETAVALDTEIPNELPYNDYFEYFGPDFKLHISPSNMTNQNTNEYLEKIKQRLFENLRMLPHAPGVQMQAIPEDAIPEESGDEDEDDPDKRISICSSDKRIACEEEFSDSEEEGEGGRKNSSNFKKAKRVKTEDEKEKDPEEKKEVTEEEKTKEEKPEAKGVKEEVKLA

Take `Cc1cc(C)nc(SCC(=O)Nc2ncc(Cc3cccc(OCc4cn(Cc5ccccc5C)nn4)c3)s2)n1` [Compound 8]: the IC50 was 0.16 ± 0.02 µM at Sirt2_56-356 [1] (setting [8]); greater than 100 µM against Sirt3_118-395; greater than 100 µM at Sirt1_134-747; 1 ± 0.05 µM in assay [2]; greater than 100 µM on human recombinant HDAC1; greater than 100 µM on human recombinant HDAC6. For the same compound, at Sirt2_56-356 [3], the concentration for half-maximal inhibition (IC50) is 3.9 ± 0.2 µM.
For the compound `CCCCCCCCCCCCCC(=O)NCCCCC(NC(=O)OCc1ccccc1)C(=O)Nc1ccc2c(C)cc(=O)oc2c1` (stereo not shown) [ZMML], the Km at Sirt2 [4] was determined as 6.7 ± 1 µM.
Regarding `CCCCCCCC(=O)Nc1ncc(Cc2cccc(OCc3cn(CCOC)nn3)c2)s1` [Compound 5], the half-inhibitory concentration (IC50) at Sirt2_56-356 [1] (Sirt2 Deacet. IC50, mean ± SD) was 0.46 ± 0.21 µM; at Sirt3_118-395, greater than 100 µM; against Sirt1_134-747 it was greater than 100 µM; on human recombinant HDAC1, greater than 100 µM; at human recombinant HDAC6 it was greater than 100 µM. For the same compound, the “Sirt2 binding in the FP assay compared to SirReal2 (in words)” value at Sirt2_56-356 [5] is recorded as “weaker binding”. In the assay on PC-3M-luc cells, the inhibition at 10 µM stood at 35%. Also, the “NanoBRET assay IC50” value in assay [2] (setting [9]) was “did not detect cellular Sirt2 binding”. At Sirt2_56-356 [3] (read-out: Sirt2 Demyr. percentage of inhibition), the inhibition at 20 µM was determined as 23.2%.
Regarding `O=C(NCc1cccnc1)c1ccc2c(c1)C1C3CCC(C3)C1C(c1ccccc1)N2` (stereo not shown) [AEM2, reference compound], the IC50 on Sirt2 [6] is 3.8 µM; in assay [2] (read-out: NanoBRET assay IC50, tracer 13 2 μM, HEK293T, 2 h, mean ± SD) it was 5.2 ± 0.2 µM.
On to `Cc1ccc(Cn2cc(COc3cccc(Cc4cnc(NC(=O)CSc5nc(C)cc(C)n5)s4)c3)nn2)cc1` [Compound 9], for which the IC50 against Sirt2_56-356 [1] (setting [8]) was 0.17 ± 0.02 µM; against Sirt3_118-395, greater than 100 µM; against Sirt1_134-747, greater than 100 µM; in assay [2] it was 0.4 ± 0.02 µM; on human recombinant HDAC1, greater than 100 µM; at human recombinant HDAC6, greater than 100 µM. The IC50 against Sirt2_56-356 [3] stood at 2 ± 0.3 µM.
With `CC(=O)NCCCCC(NC(=O)OCc1ccccc1)C(=O)Nc1ccc2c(C)cc(=O)oc2c1` (stereo not shown) [ZMAL, Z-(Ac)Lys-AMC], the Km on Sirt2 [4] turned out to be 510 ± 95 µM.
In the case of `COCCn1cc(COc2cccc(Cc3cnc(NC(=O)CSc4nc(-c5ccccc5)cc(-c5ccccc5)n4)s3)c2)nn1` [Compound 7], the “acetylation levels of α-tubulin” value in assay [7] was “Only weak effects”. Also, the IC50 against Sirt2_56-356 [1] (Sirt2 Deacet. IC50, mean ± SD) is 620 ± 72 µM; against Sirt3_118-395, greater than 100 µM; against Sirt1_134-747, greater than 100 µM; on human recombinant HDAC1, greater than 100 µM; at human recombinant HDAC6, greater than 100 µM; on Sirt2_56-356 [3] it was greater than 100 µM. The “decreased potency compared to the positive control SirReal2” value on Sirt2_56-356 [1] (Sirt2 deacetylation) was “more than 1000 fold”. The “Sirt2 binding in the FP assay compared to SirReal2 (in words)” value at Sirt2_56-356 [5] is recorded as “weaker binding”. Moreover, in [2] (setting [9]), the “NanoBRET assay IC50” value was “did not detect cellular Sirt2 binding”.
